Data set [1] has as its system Trypanosoma cruzi. As to the kind of experiment: Antiparasitic activity against epimastigotes of Trypanosoma cruzi Dm28c assessed as reduction of parasite count after 5 days. The data set is classed as functional. To be noted: 120 h.
In data set [2] the test system is Trypanosoma cruzi. As to the kind of experiment: Antiparasitic activity against trypomastigotes of Trypanosoma cruzi Y assessed as reduction of parasite count after 24 hrs. In kind it is functional.
The nature of data set [3]: Cytotoxicity against BALB/c mouse splenocytes assessed as maximum non-toxic concentration by measuring [3H]-thymidine incorporation after 24 hrs by liquid scintillation counting. The data set is classed as cell-based, Splenocyte. The procedure, abridged: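 BALB/c splenocytes, 5 x 10^6 cells/well, given compounds at 1.23, 3.7, 33.33 and 100 µg/mL, 1% DMSO final, triplicate; 24 h at 37 °C, 5% CO2. Then 1.0 µCi [3H]-thymidine added; cells harvested and counted by liquid scintillation. Highest non-cytotoxic concentration taken from % incorporation.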
On the technique in general: Incorporation of labelled thymidine or its analogues reports DNA synthesis.

Data set [4] has as its system Trypanosoma cruzi. As to the kind of experiment: Antitrypanosomal activity against amastigote and trypomastigote forms of Trypanosoma cruzi Tulahuen expressing beta-galactosidase gene infected in mouse L-929 cells assessed as inhibition of parasite growth after 7 days by colorimetric betagalactosidase assay. In kind it is functional, organism-based. The conditions noted are these: L929, 168 h.

A short description of data set [5]: Cytotoxicity against mouse L929 cells assessed as cell viability after 96 hrs by alamarBlue assay. The data set is classed as cell-based. The procedure, abridged:
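Uninfected L-929 cells at the same cell number and timing as the beta-galactosidase assay; increasing concentrations starting at the T. cruzi IC50, quadruplicate. After 96 h, alamarBlue added; absorbance at 570 and 600 nm read 6 h later. Viability as % reduction versus untreated; CC50 by linear interpolation.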
Background: Alamar Blue is a resazurin reagent that responds to reducing activity.

Data set [6] can be described thus: Selectivity index, ratio of CC50 for mouse L929 cells to IC50 for amastigote and trypomastigote forms of Trypanosoma cruzi Tulahuen. The data set is classed as functional. The procedure, abridged:
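SI = CC50 in uninfected L-929 fibroblasts (alamarBlue, 96 h) divided by IC50 against intracellular amastigote/trypomastigote forms (beta-galactosidase assay, 7 days).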

Data set [7] concerns the target Cruzipain (Trypanosoma cruzi) (UniProt P25779). As to the kind of experiment: Inhibition of Trypanosoma cruzi catalytic activity of cruzain using Z-FR-AMC as substrate at 50 uM after 10 mins by fluorescence assay.
The subject of data set [8] is Trypanosoma cruzi. Kind of data set: Antitrypanosomal activity against amastigote and trypomastigote forms of Trypanosoma cruzi Tulahuen expressing beta-galactosidase gene infected in mouse L-929 cells assessed as inhibition of parasite growth at 100 uM after 7 days by colorimetric betagalactosidase assay. In kind it is functional. To be noted: L929, 168 h.
In data set [9] the test system is Trypanosoma cruzi. Kind of data set: Antiparasitic activity against trypomastigotes of Trypanosoma cruzi Y assessed as induction of parasite death at 5 uM after 24 hrs using propidium iodide staining after 24 hrs by flow cytometry analysis. The data set is classed as functional. The procedure, abridged: (§1)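 Y strain trypomastigotes (4x10^5) in RPMI-1640 with 10% FBS, exposed to test agent for 24 h at 37 °C, 5% CO2; then stained with propidium iodide and analysed by flow cytometry, at least 10,000 events. Read-out is % PI-positive cells versus untreated parasites; Triton X-100 as positive control. Two independent experiments, each concentration in duplicate.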

In data set [10] the test system is Trypanosoma cruzi. Kind of data set: Antiparasitic activity against trypomastigotes of Trypanosoma cruzi Y assessed as induction of parasite death at 0.5 uM after 24 hrs using propidium iodide staining after 24 hrs by flow cytometry analysis. The data set is classed as functional. The essentials:
as §1
A general note: Flow cytometry measures light scatter and fluorescence of single cells or particles in a stream.

Data set [11] has as its system Trypanosoma cruzi. As to the kind of experiment: Antiparasitic activity against trypomastigotes of Trypanosoma cruzi Y assessed as induction of parasite death after 24 hrs using propidium iodide staining after 24 hrs by flow cytometry analysis. The data set is classed as functional, organism-based. The procedure, abridged:
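Y strain trypomastigotes (4x10^5) in RPMI-1640 + 10% FBS exposed to 0.5 or 5.0 µM of each thiosemicarbazone, benznidazole 25 µM, or Triton X-100, for 24 h at 37 °C, 5% CO2. Then PI-stained and read by flow cytometry, at least 10,000 events. Two independent experiments, duplicates.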

Data set [12] deals with Trypanosoma cruzi. As to the kind of experiment: Antiparasitic activity against trypomastigotes of Trypanosoma cruzi Y assessed as induction of parasite death at 25 uM after 24 hrs using propidium iodide staining after 24 hrs by flow cytometry analysis. The data set is classed as functional. The procedure, abridged: as §1

Chain of Cruzipain (Trypanosoma cruzi) (P25779 123-467 limits assumed): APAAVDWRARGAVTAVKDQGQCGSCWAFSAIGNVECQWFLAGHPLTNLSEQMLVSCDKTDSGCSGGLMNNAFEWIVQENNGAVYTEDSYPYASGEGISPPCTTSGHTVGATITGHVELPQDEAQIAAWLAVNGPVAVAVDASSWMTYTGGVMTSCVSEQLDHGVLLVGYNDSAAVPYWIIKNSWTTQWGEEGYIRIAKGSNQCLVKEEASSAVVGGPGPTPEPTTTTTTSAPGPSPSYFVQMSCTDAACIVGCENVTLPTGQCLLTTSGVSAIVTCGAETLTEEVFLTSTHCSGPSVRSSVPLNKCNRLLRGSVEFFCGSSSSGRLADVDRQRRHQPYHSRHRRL

The term IC50 denotes the concentration at which inhibition is half-maximal. A word on the inhibition: it is the change of the read-out against control, counted positive when it falls. Regarding `CC(C)c1ccc(OC/C(=N\NC(N)=S)c2ccc(Br)cc2)cc1`, the IC50 in data set [1] was 3.8 µM; in data set [4], 12.3 µM. The CC50 in data set [2] came out at 2.9 µM. Further, the MNTC at 24 h in [3] is greater than 246 µM. Further, the CC50 at 96 h in [5] stood at 24.6 µM. Besides, the “Ratio CC50/IC50” value in data set [6] is listed as 2. The inhibition was 49.7% in [7] and “Dose-dependent effect” in [11]. The inhibition at 100 µM in data set [8] was greater than 70%. The results for the Activity in data set [9] and in [10] were 42.2% and 2.3%, respectively.

As to `O=C(Cn1ccnc1[N+](=O)[O-])NCc1ccccc1` [BENZNIDAZOLE], the CC50 in [2] came to 6.2 µM. For the same molecule, in data set [6], the “Ratio CC50/IC50” value was determined as 625. The Activity was 4.2% in data set [9] and 56.4% in data set [12].
